The source made the active and inactive calls. The calls are words filed in the database; no cut-off is given here.
Key:
[1] = tested on: MCF7; experiment: Antiproliferative activity against human MCF7 cells after 48 hrs; assay type: functional, cell-based; details: MCF7, 48 h
Outline: (§1)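 TCA fixation, sulforhodamine B stain, absorbance 585 nm minus day-of-treatment background plate; inhibition vs DMSO control; at least triplicate; IC50 accepted if within-experiment variability under 10%.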

[2] = tested on: HT-29; experiment: Antiproliferative activity against human HT-29 cells after 48 hrs; assay type: functional, cell-based; details: HT-29, 48 h; outline: as §1
[3] = tested on: M21; experiment: Antiproliferative activity against human M21 cells after 48 hrs; assay type: functional, cell-based; details: M21, 48 h; outline: as §1
[4] = target: Tubulin beta (Homo sapiens) (UniProt P68371+Q9H4B7+Q13509+P04350+Q3ZCM7+P07437+Q13885+Q9BVA1+Q9BUF5+A6NNZ2); experiment: inhibition of beta tubulin acylation in human M21 cells assessed as beta-tubulin band migration by Western blotting; assay type: cell-based
Outline: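 Floating plus adherent cells pooled, lysed in Laemmli buffer, 10% SDS-PAGE, nitrocellulose; blocked in TBS pH 7.4 with 5% milk/0.1% Tween 20, probed with monoclonal anti-β-tubulin 1:500 then peroxidase anti-mouse 1:2500.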

IC50 [1]	IC50 [2]	Activity [4]	SMILES	IC50 [3]
> 100 µM	> 100 µM		O=C(CCCl)Nc1cccc(CCCCCO)c1	> 100 µM
> 100 µM	> 100 µM		CCNC(=O)Nc1ccc(I)cc1	> 100 µM
5.7 µM	12 µM	inactive	CCCCCc1cccc(NC(=O)CCl)c1	1.4 µM
17 µM	19 µM		CC(C)(C)c1ccc(CNC(=O)NCCCCl)cc1	11 µM
> 100 µM	> 100 µM		CCNC(=O)Nc1cccc(CCCCCO)c1	> 100 µM
49 µM	28 µM		CC(C)(C)c1ccc(NC(=O)NCCCCl)cc1	35 µM
92 µM	72 µM		CC(C)(C)c1ccc(CNC(=O)CCCCl)cc1	69 µM
> 100 µM	90 µM		O=C(NCCCCl)Nc1ccc(I)cc1	> 100 µM
50 µM	56 µM		COCCCCCc1cccc(NC(=O)NCCCCl)c1	51 µM
> 100 µM	> 100 µM		CCNC(=O)NCc1ccc(C(C)(C)C)cc1	> 100 µM
26 µM	28 µM		CCCCCc1cccc(NC(=O)NCCCCl)c1	24 µM
6.1 µM	10 µM	inactive	COCCCCCc1cccc(NC(=O)NC(=O)CCl)c1	4.2 µM
8.3 µM	8.4 µM	inactive	CCCCCc1cccc(NC(=O)NC(=O)CCl)c1	3.5 µM
> 100 µM	> 100 µM		C=CC(=O)NCc1ccc(C(C)(C)C)cc1	72 µM
> 100 µM	> 100 µM		O=C(CCCCl)Nc1ccc(I)cc1	> 100 µM
29 µM	24 µM	inactive	C=CC(=O)Nc1ccc(C(C)(C)C)cc1	22 µM
> 100 µM	> 100 µM		CCCCCc1cccc(NC(=O)CCCCl)c1	> 100 µM
54 µM	46 µM		CCCCCc1cccc(NC(=O)CCCl)c1	54 µM
49 µM	31 µM		C=CC(=O)Nc1cccc(CCCCC)c1	27 µM
> 100 µM	> 100 µM		CC(C)(C)c1ccc(NC(=O)CCCCl)cc1	> 100 µM
12 µM	13 µM	inactive	COCCCCCc1cccc(NC(=O)CCl)c1	6.9 µM
71 µM	41 µM		CC(=O)CCCCc1cccc(NC(=O)NCCCCl)c1	36 µM

IC50 [1]	IC50 [2]	Activity [4]	SMILES	IC50 [3]
> 100 µM	> 100 µM		C=CC(=O)Nc1cccc(CCCCCO)c1	98 µM
17 µM	15 µM	inactive	C=CC(=O)Nc1ccc(I)cc1	11 µM
> 100 µM	40 µM		CCNC(=O)Nc1cccc(CCCCC(C)=O)c1	> 100 µM
5.7 µM	10 µM	inactive	O=C(CCl)NC(=O)Nc1cccc(CCCCCO)c1	4.6 µM
99 µM	29 µM		C=CC(=O)Nc1cccc(CCCCC(C)=O)c1	33 µM
> 100 µM	19 µM		O=C(NCCCCl)Nc1cccc(CCCCCO)c1	35 µM
> 100 µM	> 100 µM		O=C(CCCCl)Nc1cccc(CCCCCO)c1	> 100 µM
2 µM	6.5 µM		CC(C)(C)c1ccc(NC(=O)NC(=O)CCl)cc1	1.4 µM
> 100 µM	> 100 µM		CC(=O)CCCCc1cccc(NC(=O)CCCl)c1	> 100 µM
67 µM	16 µM		CCCCCc1cccc(NC(=O)NCC)c1	36 µM
23 µM	18 µM	inactive	CC(C)(C)c1ccc(CNC(=O)CCl)cc1	16 µM
26 µM	18 µM	inactive	O=C(CCCl)Nc1ccc(I)cc1	20 µM
> 100 µM	40 µM		C=CC(=O)Nc1cccc(CCCCCOC)c1	48 µM
> 100 µM	> 100 µM		CC(=O)CCCCc1cccc(NC(=O)CCCCl)c1	> 100 µM
67 µM	87 µM		CC(C)(C)c1ccc(CNC(=O)CCCl)cc1	> 100 µM
> 100 µM	> 100 µM		COCCCCCc1cccc(NC(=O)CCCCl)c1	> 100 µM
> 100 µM	> 100 µM		COCCCCCc1cccc(NC(=O)CCCl)c1	> 100 µM
4.9 µM	11 µM		O=C(CCl)NC(=O)Nc1ccc(I)cc1	8.1 µM
2.8 µM	7.1 µM	inactive	CC(C)(C)c1ccc(CNC(=O)NC(=O)CCl)cc1	2.4 µM
49 µM	88 µM		CC(C)(C)c1ccc(NC(=O)CCCl)cc1	74 µM
5.4 µM	15 µM	inactive	CC(C)(C)c1ccc(NC(=O)CCl)cc1	5.4 µM
> 100 µM	> 100 µM		CCNC(=O)Nc1cccc(CCCCCOC)c1	> 100 µM

SMILES	IC50 [1]	IC50 [2]	Activity [4]	IC50 [3]
O=C(CCl)Nc1ccc(I)cc1	6.2 µM	9.7 µM	inactive	5.1 µM
